Measurements as given in the RNAGym collection of RNA variant scans (doi:10.1126/science.aae0568).
Variants at the floor of the assay were thinned out.

B1: tRNA (parent)
chain: GUUCCGUUGGCGUAAUGGUAACGCGUCUCCCUCCUAAGGAGAAGACUGCGGGUUCGAGUCCCGUACGGAACG

Variants of: B1
Test: yeast fitness relative to wild type (ratio to wild type); higher = fitter; tRNA-Arg(CCU), competitive growth, 37 C, YPD
How it was run: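 Amplicons of the tRNA-Arg(CCU) gene were sequenced, 100-nucleotide paired-end, from the start population and from each end population of a pooled yeast competition. The competition, in six parallel replicates, lasted 24 hours in YPD at 37°C. Fitness relative to wild type was calculated from changes in genotype frequencies. Genotypes had to have ≥ 100 starting reads, and estimates < 0.5 were set to 0.5.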

Variant	yeast fitness
U2C G68C	0.963
U2C U3A C24A C27U A42G G56C C66U	≤ 0.5
U2C U3A U19G G44C	0.591
U2C U3A U26C U53C	≤ 0.5
U2C U3C C5U C34U	≤ 0.5
U2C U3C C34U A40U C55U A65G	≤ 0.5
U2C U3C C34U A65G	≤ 0.5
U2C U3C C34U C55A	≤ 0.5
U2C U3C C34U C62G G63A	≤ 0.5
U2C U3C C34U G68C	≤ 0.5
U2C U3C U19A C61A	≤ 0.5
U2C U3G G10A A69C	≤ 0.5
U2C U7A C31A C66G	≤ 0.5
U2C U7A G68A	≤ 0.5
U2C U7A U35A G56A	≤ 0.5
U2C U7C G23A	0.592
U2C U7G C33U C55A	≤ 0.5
U2C U8A A36U	≤ 0.5
U2C U8A G17C G38A	≤ 0.5
U2C U8A G17C G38A G56C C61A	≤ 0.5
U2C U8C	0.965
U2C U8C A21U C29U G39A G51C C60U C66G	≤ 0.5
U2C U8C A42C	0.676
U2C U8C C34A A42C C49A	≤ 0.5

Variant	yeast fitness
U2C U8C C34A A42C G68C	≤ 0.5
U2C U8C G23C C31G C33U A42G G52C G58C	≤ 0.5
U2C U8C G44A U53C A70U	≤ 0.5
U2C U8G A14G U32G U35A	≤ 0.5
U2C U8G A20G U32G U35A	≤ 0.5
U2C U8G C11U C24U A37U C66A	≤ 0.5
U2C U8G C31G A42C G56A C61G	0.507
U2C U8G U32G U35A C55U G58A	≤ 0.5
U2C U13A C27G C33A G48A G51C	≤ 0.5
U2C U13A G18A A42G	≤ 0.5
U2C U13A G39C C60G A70U	0.537
U2C U13A U54C C66U	≤ 0.5
U2C U13C A14G C22G U26A	≤ 0.5
U2C U13C A20G U28C A40G	0.679
U2C U13C C22G C24U C61A	≤ 0.5
U2C U13C C22G U26A	≤ 0.5
U2C U13C C22G U26A C31U A42C G50C	≤ 0.5
U2C U13C C27A G58C G63C	≤ 0.5
U2C U13C G41A	0.602
U2C U13C G44C G58A	0.59
U2C U13G G67U	≤ 0.5
U2C U16A	0.971
U2C U16A A42G	0.649
U2C U16A A70C	0.676

Variant	yeast fitness
U2C U16A G63A	0.705
U2C U16C A36G	≤ 0.5
U2C U16C A36G C55U	≤ 0.5
U2C U16C C27G	0.669
U2C U16G A70G	1.06
U2C U16G C66A	≤ 0.5
U2C U16G G51A	0.588
U2C U16G G56C	≤ 0.5
U2C U19A C30U G38C	0.54
U2C U19C	0.897
U2C U19C A37G	≤ 0.5
U2C U19C A37G C49A A69C	≤ 0.5
U2C U19C A45C C55U	≤ 0.5
U2C U19C A57C	0.642
U2C U19C A69C	0.708
U2C U19C C49U A57C	≤ 0.5
U2C U19C G50A	0.593
U2C U19G	0.867
U2C U19G C60A	0.528
U2C U19G G68A	0.559
U2C U26A	0.918
U2C U26C A36G	≤ 0.5
U2C U26C C27G U28A A43U	≤ 0.5
U2C U26C G48A	0.663

Variant	yeast fitness
U2C U26G A65G	0.712
U2C U26G G38C	≤ 0.5
U2C U28A A70G	≤ 0.5
U2C U28A G44U	≤ 0.5
U2C U28A G56A	≤ 0.5
U2C U28A U54C	0.543
U2C U28C C34U U64A A65U	0.735
U2C U28C C55A	≤ 0.5
U2C U32A A65C	≤ 0.5
U2C U32A C46U	0.603
U2C U32A C61A A65G	≤ 0.5
U2C U32C	0.973
U2C U32C A40C G48A	0.551
U2C U32C U35A G56A	≤ 0.5
U2C U32G C34U A57G	≤ 0.5
U2C U35A C55A	≤ 0.5
U2C U35A G56A	0.576
U2C U35A U47A C49U C55U C66U	≤ 0.5
U2C U35C A69C	≤ 0.5
U2C U35C U47C	0.788
U2C U35G A40C C62G C66G	≤ 0.5
U2C U47C	0.977
U2C U47C A70U	0.808
U2C U47G	0.626

Variant	yeast fitness
U2C U53G	0.598
U2C U54C	0.873
U2C U54C C62U	0.571
U2C U54G	0.657
U2C U59C	0.996
U2C U64C G68A	0.578
U2G A14C A42C C49U A65G A70U	0.533
U2G A14C A57U A69U	≤ 0.5
U2G A14C A69C	≤ 0.5
U2G A14C C27U U35A A57G C66U	≤ 0.5
U2G A14C C33A C46G	≤ 0.5
U2G A14G	0.713
U2G A14G A15U G25C C49U	≤ 0.5
U2G A14G C22U C24G A69C	≤ 0.5
U2G A14G C29G A37U	≤ 0.5
U2G A14G C29G A37U C62G C66U	≤ 0.5
U2G A14G C62G A70U	≤ 0.5
U2G A14U A20G C33G A70C	≤ 0.5
U2G A14U A20G C33G C61U A70C	≤ 0.5
U2G A14U A20G C33G G67U A69C	≤ 0.5
U2G A14U U28A	≤ 0.5
U2G A15C A36C	0.649
U2G A15C A36C A69U A70G	≤ 0.5
U2G A15C A37G A43U	≤ 0.5

Variant	yeast fitness
U2G A15C A43G	≤ 0.5
U2G A15C C24U	0.591
U2G A15C C24U C55U A65G	≤ 0.5
U2G A15C C49U	0.563
U2G A15C G50A	≤ 0.5
U2G A15C U47G A69C	≤ 0.5
U2G A15G G17A	≤ 0.5
U2G A15G G17A C29G A40U C61U C66U	≤ 0.5
U2G A15G G17A G52C A65G	0.558
U2G A15G G17A G52C C66A	≤ 0.5
U2G A15U C62G	≤ 0.5
U2G A15U U35G U53G	≤ 0.5
U2G A15U U47A C62A	≤ 0.5
U2G A20C C33A	≤ 0.5
U2G A20C G44A A45G	0.712
U2G A20G	0.901
U2G A20G C22A A40C C46G G48A C49U	≤ 0.5
U2G A20G C22A A40C C46G G48A C49U G63A	≤ 0.5
U2G A20U A43U	0.594
U2G A20U C34A C55G C66A	≤ 0.5
U2G A20U G25C C49G A65C A70U	≤ 0.5
U2G A20U U32A C46G	≤ 0.5
U2G A21C A45G	0.54
U2G A21C C22G	0.541

Variant	yeast fitness
U2G A21C C22G A45G G51A	0.697
U2G A21C C22U	0.575
U2G A21C C46G C49G	≤ 0.5
U2G A21G	0.917
U2G A21G A57C	≤ 0.5
U2G A21G A65G	0.663
U2G A21G A69C	0.501
U2G A21G C61G	≤ 0.5
U2G A21G U32C U59G C66U A70C	≤ 0.5
U2G A21G U47C A69C	≤ 0.5
U2G A21U	0.729
U2G A21U G67C	≤ 0.5
U2G A36G	0.953
U2G A36G A40U A43U	≤ 0.5
U2G A36G A40U A43U C66A	≤ 0.5
U2G A36G A40U A43U G56C A57U	≤ 0.5
U2G A36U C62G G63A	≤ 0.5
U2G A36U G58A	≤ 0.5
U2G A36U G67A G68C	≤ 0.5
U2G A36U G68C	0.605
U2G A37C	0.585
U2G A37C C49G C62A	≤ 0.5
U2G A37C C49U A70C	≤ 0.5
